# From ChEMBL document CHEMBL1629640, “Antimicrobial activities of jadomycin B and structurally related analogues” (2009)
# Assays:
# Staphylococcus aureus [1] = assay: Antimicrobial activity against Staphylococcus aureus C622 by broth microdilution method; format: functional
# Outline: (§1)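 Preliminary MIC screen by twofold serial broth microdilution in Mueller-Hinton broth, 0.5% DMSO final, with a DMSO-only control. Overnight mid-log cultures were diluted 100-fold, grown 4 h, then diluted 10−6 and added to wells. Plates were incubated overnight and growth read visually. Inhibition was defined as growth ≤ half of control. Three replicates per strain.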
# Bacillus subtilis = assay: Antimicrobial activity against Bacillus subtilis C971 by broth microdilution method; format: functional
# Outline: (§2)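 Preliminary screen by broth microdilution. Jadomycins dissolved in 100% DMSO and diluted to a 2.56 mg ml−1 working stock in 5% DMSO. First well held 0.5% DMSO final, followed by twofold serial dilutions in broth. A DMSO-only control was included. Strains were grown in Mueller-Hinton broth to mid-log, diluted 100-fold, incubated 4 h, then diluted 10−6. Plates were incubated overnight and growth was read visually. MIC defined as growth ≤ half of control. Three replicates.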
# Staphylococcus aureus [2] = assay: Antimicrobial activity against methicillin-resistant Staphylococcus aureus C623 by broth microdilution method; format: functional; outline: as §1
# [3] = test system: Staphylococcus epidermidis; assay: Antimicrobial activity against Staphylococcus epidermidis C960 by broth microdilution method; format: functional; outline: as §2
# Staphylococcus aureus [4] = assay: Antimicrobial activity against methicillin-resistant Staphylococcus aureus C623 by CLSI method; format: functional
# Outline: (§3)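 MIC by CLSI broth microdilution in cation-adjusted Mueller-Hinton broth at 5 × 10^5 CFU ml−1 final (5 × 10^4 CFU/well).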
# Staphylococcus aureus [5] = assay: Antimicrobial activity against Staphylococcus aureus Becker CP8 by broth microdilution method; format: functional; outline: as §1
# Pseudomonas aeruginosa [6] = assay: Antimicrobial activity against Pseudomonas aeruginosa H187 by broth microdilution method; format: functional; outline: as §2
# Enterococcus faecalis = assay: Antimicrobial activity against Enterococcus faecalis C625 by broth microdilution method; format: functional; outline: as §2
# Staphylococcus aureus [7] = assay: Antimicrobial activity against Staphylococcus aureus 305 by broth microdilution method; format: functional; outline: as §1
# Pseudomonas aeruginosa [8] = assay: Antimicrobial activity against Pseudomonas aeruginosa H188 by broth microdilution method; format: functional; outline: as §2
# [9] = test system: Staphylococcus epidermidis; assay: Antimicrobial activity against Staphylococcus epidermidis isolate C621 by broth microdilution method; format: functional; outline: as §2
# Staphylococcus aureus [10] = assay: Antimicrobial activity against Staphylococcus aureus ATCC 55804 by broth microdilution method
# [11] = test system: Staphylococcus epidermidis; assay: Antimicrobial activity against Staphylococcus epidermidis C960 by CLSI method; format: functional
# Staphylococcus aureus [12] = assay: Antimicrobial activity against Staphylococcus aureus 305 by CLSI method; format: functional; outline: as §3
smiles,measurement,setting,value
CC[C@H](C)[C@H]1C(=O)O[C@H]2c3cc(C)cc(O)c3C3=C(C(=O)c4c(O[C@H]5C[C@@H](O)[C@@H](O)[C@H](C)O5)cccc4C3=O)N12 [JADOMYCIN B],MIC,Staphylococcus aureus [1],2 µg/mL
same,MIC,Bacillus subtilis,4 µg/mL
same,MIC,Staphylococcus aureus [2],< 1 µg/mL
same,MIC,[3],< 1 µg/mL
same,MIC,Staphylococcus aureus [4],8 µg/mL
same,MIC,Staphylococcus aureus [5],2 µg/mL
same,MIC,Pseudomonas aeruginosa [6],> 128 µg/mL
same,MIC,Enterococcus faecalis,32 µg/mL
same,MIC,Staphylococcus aureus [7],< 1 µg/mL
same,MIC,Pseudomonas aeruginosa [8],> 128 µg/mL
same,MIC,[9],< 1 µg/mL
same,MIC,Staphylococcus aureus [10],4 µg/mL
same,MIC,[11],0.5 µg/mL
same,MIC,Staphylococcus aureus [12],4 µg/mL
Cc1cc(O)c2c(c1)[C@@H]1OC(=O)[C@H](Cc3ccccc3)N1C1=C2C(=O)c2cccc(O[C@H]3C[C@@H](O)[C@@H](O)[C@H](C)O3)c2C1=O [JADOMYCIN F],MIC,Staphylococcus aureus [1],1 µg/mL
same,MIC,Bacillus subtilis,16 µg/mL
same,MIC,Staphylococcus aureus [2],1 µg/mL
same,MIC,[3],< 1 µg/mL
same,MIC,Staphylococcus aureus [4],8 µg/mL
same,MIC,Staphylococcus aureus [5],8 µg/mL
same,MIC,Pseudomonas aeruginosa [6],> 128 µg/mL
same,MIC,Enterococcus faecalis,> 128 µg/mL
same,MIC,Staphylococcus aureus [7],4 µg/mL
same,MIC,Pseudomonas aeruginosa [8],> 128 µg/mL
same,MIC,[9],2 µg/mL
same,MIC,Staphylococcus aureus [10],16 µg/mL
same,MIC,[11],0.5 µg/mL
same,MIC,Staphylococcus aureus [12],4 µg/mL
Cc1cc(O)c2c(c1)[C@@H]1OC(=O)[C@@H](CO)N1C1=C2C(=O)c2cccc(O[C@H]3C[C@@H](O)[C@@H](O)[C@H](C)O3)c2C1=O [JADOMYCIN DS],MIC,Staphylococcus aureus [1],8 µg/mL
same,MIC,Bacillus subtilis,16 µg/mL
same,MIC,Staphylococcus aureus [2],8 µg/mL
same,MIC,[3],1 µg/mL
same,MIC,Staphylococcus aureus [4],16 µg/mL
same,MIC,Staphylococcus aureus [5],8 µg/mL
same,MIC,Pseudomonas aeruginosa [6],> 128 µg/mL
same,MIC,Enterococcus faecalis,> 128 µg/mL
same,MIC,Staphylococcus aureus [7],4 µg/mL
same,MIC,Pseudomonas aeruginosa [8],> 128 µg/mL
same,MIC,[9],4 µg/mL
same,MIC,Staphylococcus aureus [10],16 µg/mL
same,MIC,[11],2 µg/mL
same,MIC,Staphylococcus aureus [12],32 µg/mL
Cc1cc(O)c2c(c1)[C@@H]1NC(=O)C[C@@H](C(=O)O)N1C1=C2C(=O)c2cccc(O[C@H]3C[C@@H](O)[C@@H](O)[C@H](C)O3)c2C1=O [JADOMYCIN N],MIC,Staphylococcus aureus [1],32 µg/mL
same,MIC,Bacillus subtilis,32 µg/mL
same,MIC,Staphylococcus aureus [2],16 µg/mL
same,MIC,[3],< 1 µg/mL
same,MIC,Staphylococcus aureus [4],128 µg/mL
same,MIC,Staphylococcus aureus [5],16 µg/mL
same,MIC,Pseudomonas aeruginosa [6],> 128 µg/mL
same,MIC,Enterococcus faecalis,> 128 µg/mL
same,MIC,Staphylococcus aureus [7],8 µg/mL
same,MIC,Pseudomonas aeruginosa [8],> 128 µg/mL
same,MIC,[9],8 µg/mL
same,MIC,Staphylococcus aureus [10],32 µg/mL
same,MIC,[11],16 µg/mL
same,MIC,Staphylococcus aureus [12],> 128 µg/mL
Cc1cc(O)c2c(c1)[C@@H]1OC(=O)[C@H](Cc3ccc(O)cc3)N1C1=C2C(=O)c2cccc(O[C@H]3C[C@@H](O)[C@@H](O)[C@H](C)O3)c2C1=O [JADOMYCIN Y],MIC,Staphylococcus aureus [1],8 µg/mL
same,MIC,Bacillus subtilis,8 µg/mL
same,MIC,Staphylococcus aureus [2],8 µg/mL
same,MIC,[3],< 1 µg/mL
same,MIC,Staphylococcus aureus [5],4 µg/mL
same,MIC,Pseudomonas aeruginosa [6],> 128 µg/mL
same,MIC,Enterococcus faecalis,> 128 µg/mL
same,MIC,Staphylococcus aureus [7],4 µg/mL
same,MIC,Pseudomonas aeruginosa [8],> 128 µg/mL
same,MIC,[9],2 µg/mL
same,MIC,Staphylococcus aureus [10],16 µg/mL
Cc1cc(O)c2c(c1)[C@@H]1OC(=O)[C@@H]([C@H](C)O)N1C1=C2C(=O)c2cccc(O[C@H]3C[C@@H](O)[C@@H](O)[C@H](C)O3)c2C1=O [JADOMYCIN DT],MIC,Staphylococcus aureus [1],16 µg/mL
same,MIC,Bacillus subtilis,64 µg/mL
same,MIC,Staphylococcus aureus [2],16 µg/mL
same,MIC,[3],2 µg/mL
same,MIC,Staphylococcus aureus [4],32 µg/mL
same,MIC,Staphylococcus aureus [5],32 µg/mL
same,MIC,Pseudomonas aeruginosa [6],> 128 µg/mL
same,MIC,Enterococcus faecalis,> 128 µg/mL
same,MIC,Staphylococcus aureus [7],32 µg/mL
same,MIC,Pseudomonas aeruginosa [8],> 128 µg/mL
same,MIC,[9],8 µg/mL
same,MIC,Staphylococcus aureus [10],64 µg/mL
same,MIC,[11],4 µg/mL
same,MIC,Staphylococcus aureus [12],32 µg/mL
